Measurements published in PubChem BioAssay AID602301 (The Scripps Research Institute Molecular Screening Center, 2012).
Active and inactive are the calls of the source.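 The calls were made as follows: active = inhibition of at least 50%; inactive = inhibition below 50%.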

test system: Abhydrolase domain-containing protein 11 (ABHD11), Mus musculus; assay: mouse ABHD11 activity inhibitors in proteome – biochemical, competitive gel ABPP, set 1, selectivity assay for DAGLb inhibitor project, late-stage follow-up (AID 602301); conditions: Recombinant ABHD11 in HEK293T proteome, gel ABPP FP-Rh; at 10 µM; active compounds read high
Procedure, shortened: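 System: recombinant mouse ABHD11 spiked into HEK293T membrane proteome overexpressing mouse DAGLb; Quantity: 0.050 µM ABHD11 in 0.3 mg/mL proteome; Times: 30 min compound plus 30 min probe, 37 °C; Technique: SDS-PAGE in-gel fluorescence, band IOD; Measure: percent inhibition of ABHD11 band, background-corrected, relative to DMSO control.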

Row | inhibition | Structure (SMILES)
1 | 30% (inactive) | O=C(N1CCCCC1Cc1ccccc1)n1cc(-c2ccc(-c3ccc(C(F)(F)F)cc3)cc2)nn1 (stereo not given)
2 | 20% (inactive) | O=C(N1CCCCC1Cc1ccccc1)n1cc(-c2ccc(-c3ccccc3OC(F)(F)F)cc2)nn1 (stereo not given)
3 | 10% (inactive) | O=C(N1CCCCC1Cc1ccccc1)n1ncc(-c2ccc(OC(F)(F)F)cc2)n1 (stereo not given)
4 | 15% (inactive) | O=C(N(CCc1ccccc1)Cc1ccco1)n1cc(-c2ccc(OC(F)(F)F)cc2)nn1
5 | 50% | O=C(N1CCCCC1Cc1ccccc1)n1cc(-c2ccc(-c3ccccc3Cl)cc2)nn1 (stereo not given)
6 | 20% (inactive) | O=C(N1CCCCC1Cc1ccccc1)n1cc(-c2ccc(-c3cccc(CO)c3)cc2)nn1 (stereo not given)
7 | 10% (inactive) | COc1ccccc1-c1ccc(-c2cn(C(=O)N3CCCCC3Cc3ccccc3)nn2)cc1 (stereo not given)
8 | 10% (inactive) | O=C(N1CCCCC1Cc1ccccc1)n1cc(-c2ccc(-c3ccccc3C(F)(F)F)cc2)nn1 (stereo not given)
9 | 10% (inactive) | O=C(N1CCCCC1Cc1ccccc1)n1cc(-c2ccc(-c3cccc(C(F)(F)F)c3)cc2)nn1 (stereo not given)
10 | 0% (inactive) | CC(C)(C)OC(=O)NCCCCCN(CCc1ccccc1)C(=O)n1cc(-c2ccc(OC(F)(F)F)cc2)nn1
11 | 20% (inactive) | O=C(c1ccc(-c2ccc(-c3cn(C(=O)N4CCCCC4Cc4ccccc4)nn3)cc2)cc1)N1CCCCC1 (stereo not given)
12 | 95% | O=C(N1CCCCC1Cc1ccccc1)n1ncc(C(O)(c2ccccc2)c2ccccc2)n1 (stereo not given)
13 | 30% (inactive) | O=C(N1CCCCC1Cc1ccccc1)n1cc(-c2ccc(-c3ccoc3)cc2)nn1 (stereo not given)
14 | 90% | O=C(N1CCCCC1Cc1ccccc1)n1cc(-c2ccc(Br)cc2)nn1 (stereo not given)
15 | 20% (inactive) | O=C(N1CCCCC1Cc1ccccc1)n1cc(-c2ccc(-c3ccc(OC(F)(F)F)cc3)cc2)nn1 (stereo not given)
16 | 10% (inactive) | CC(C)CN(CCc1ccccc1)C(=O)n1cc(-c2ccc(OC(F)(F)F)cc2)nn1
17 | 60% | Cc1ccccc1-c1ccc(-c2cn(C(=O)N3CCCCC3Cc3ccccc3)nn2)cc1 (stereo not given)
18 | 10% (inactive) | O=C(N1CCCCC1Cc1ccccc1)n1cc(-c2ccc(-c3ccc4c(c3)OCO4)cc2)nn1 (stereo not given)
19 | 10% (inactive) | O=C(c1ccc(-c2cn(C(=O)N3CCCCC3Cc3ccccc3)nn2)cc1)N1CCCCC1 (stereo not given)
20 | 20% (inactive) | O=C(N1CCCCC1Cc1ccccc1)n1cc(-c2ccc(-c3ccccc3CO)cc2)nn1 (stereo not given)
21 | 80% | O=C(N1CCCCC1Cc1ccccc1)n1cc(-c2cccc(-c3ccccc3)c2)nn1 (stereo not given)
22 | 95% | O=C(N1CCCCC1Cc1ccccc1)n1cc(-c2cc(F)cc(F)c2)nn1 (stereo not given)
23 | 50% | O=C(N1CCCCC1Cc1ccccc1)n1cc(-c2ccc(OC(F)(F)F)cc2)nn1 (stereo not given)
24 | 95% | O=C(N1CCCCC1Cc1ccccc1)n1cc(-c2ccccc2-c2ccccc2)nn1 (stereo not given)

Row | Structure (SMILES) | inhibition
25 | O=C(N1CCCCC1Cc1ccccc1)n1cc(-c2ccc(-c3ccccc3)cc2)nn1 (stereo not given) | 0% (inactive)
